Results published in ChEMBL document CHEMBL1145514, “Single-dose oral amoxicillin or linezolid for prophylaxis of experimental endocarditis due to vancomycin-susceptible and vancomycin-resistant Enterococcus faecalis” (Antimicrob Agents Chemother, 2007).
≈ marks a conversion by molar mass, not a printed value. Calls of active or inactive are those of the source. No cut-off for these calls is given here.

Tests used:
Enterococcus faecalis [1] = assay: Antibacterial activity against vancomycin-susceptible Enterococcus faecalis 309 after 24 hrs by broth macrodilution method; type: functional
Enterococcus faecalis [2] = assay: Antibacterial activity against vancomycin-resistant Enterococcus faecalis UCN41 after 24 hrs by broth macrodilution method; type: functional
Enterococcus faecalis [3] = assay: Antibacterial activity against vancomycin-susceptible Enterococcus faecalis JH2-2 after 24 hrs by broth macrodilution method; type: functional
Enterococcus faecalis [4] = assay: Antibacterial activity against vancomycin-susceptible Enterococcus faecalis 1209 after 24 hrs by broth macrodilution method; type: functional
[5] = Cmax in Enterococcus faecalis infected Wistar rat at single administration of 1 g, iv; type: ADME, organism-based; design: dose 1 g, route intravenous; settings: in vivo
Summary of the method: (§1)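 Serum drug levels in rats receiving human-kinetics simulation by pump, measured in groups of three to five animals by agar diffusion bioassay with Bacillus subtilis ATCC 6633 as indicator; detection limit 1.76 mg/liter; linear standard curves. Values as means ± SD.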

Rattus norvegicus [6] = assay: T>MIC in Enterococcus faecalis infected Wistar rat at single administration of 1 g, iv; type: ADME, organism-based; settings: in vivo; summary of the method: as §1
[7] = Tmax in Enterococcus faecalis infected Wistar rat at single administration of 1 g, iv; type: ADME, organism-based; settings: in vivo; summary of the method: as §1
Enterococcus faecalis [8] = assay: Antibacterial activity against vancomycin-resistant Enterococcus faecalis UCN41 challenged with ID90 bacterial size inoculum in Wistar rat assessed as infection at single administration of 1 g, iv; type: functional, organism-based
Summary of the method: (§2)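 Female Wistar rats (180 to 200 g) with catheter-induced sterile aortic vegetations; 24 h after catheterization, groups of 10 received prophylaxis by pump at changing flow rates mimicking human serum kinetics; controls got i.v. saline. I.v. challenge at peak serum drug level with ID90 or 10 times ID90. Vegetations cultured 72 h after prophylaxis ended; sterile if no growth, detection limit ≥2 log10 CFU/g.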

Enterococcus faecalis [9] = assay: Antibacterial activity against vancomycin-susceptible Enterococcus faecalis JH2-2 challenged with ID90 bacterial size inoculum in Wistar rat assessed as infection at single administration 1 g, iv; type: functional, organism-based; summary of the method: as §2
Enterococcus faecalis [10] = assay: Antibacterial activity against vancomycin-resistant Enterococcus faecalis UCN41 challenged with 10 times ID90 bacterial size inoculum in Wistar rat assessed as infection at single administration of 600 mg, po; type: functional, organism-based; summary of the method: as §2
[11] = Tmax in Enterococcus faecalis infected Wistar rat at single administration of 2 to 3 g, po; type: ADME, organism-based; settings: in vivo
Summary of the method: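 Female Wistar rats (180-200 g) with catheter-induced sterile aortic vegetations; 24 h after catheterization, drug delivered by pump at changing flow rates to mimic human serum kinetics of a single 2-3 g oral dose. Serum levels in groups of 3-5 rats by agar diffusion bioassay (Bacillus subtilis ATCC 6633 indicator; detection limit 0.39 mg/liter); means ± SD.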

[12] = Cmax in Enterococcus faecalis infected Wistar rat at single administration of 2 to 3 g, po; type: ADME, organism-based; settings: in vivo
Summary of the method: (§3)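 Catheterized female Wistar rats received pump-controlled i.v. infusion at changing flow rates simulating human serum kinetics of the oral regimen. Serum drug levels were measured by agar diffusion bioassay in groups of 3–5 animals. Indicator organisms were B. subtilis ATCC 6633 for amoxicillin (detection limit 0.39 mg/liter) and S. aureus ATCC 29213 for linezolid (detection limit 3.12 mg/liter). Values are means ± SD.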

Rattus norvegicus [13] = assay: T>MIC in Enterococcus faecalis infected Wistar rat at single administration of 2 to 3 g, po; type: ADME, organism-based; settings: in vivo; summary of the method: as §3
Enterococcus faecalis [14] = assay: Antibacterial activity against vancomycin-susceptible Enterococcus faecalis 309 challenged with ID90 bacterial size inoculum in Wistar rat assessed as infection at single administration of 2 to 3 g, po; type: functional, organism-based
Summary of the method: (§4)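 Female Wistar rats (180–200 g) with catheter-induced sterile aortic vegetations. 24 h after catheterization, drug is delivered i.v. by pump at changing flow rates to mimic human serum kinetics of a single 2–3 g oral dose. Rats are challenged i.v. with the ID90 at peak serum concentration. Vegetations are cultured 72 h after prophylaxis ends; sterile = no growth (detection ≥2 log10 CFU/g).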

Enterococcus faecalis [15] = assay: Antibacterial activity against vancomycin-susceptible Enterococcus faecalis 1209 challenged with 10 times ID90 bacterial size inoculum in Wistar rat assessed as infection at single administration of 2 to 3 g, po
Enterococcus faecalis [16] = assay: Antibacterial activity against vancomycin-susceptible Enterococcus faecalis 309 challenged with 10 times ID90 bacterial size inoculum in Wistar rat assessed as infection at single administration of 2 to 3 g, po
Enterococcus faecalis [17] = assay: Antibacterial activity against vancomycin-resistant Enterococcus faecalis UCN41 challenged with ID90 bacterial size inoculum in Wistar rat assessed as infection at single administration of 2 to 3 g, po; type: functional, organism-based; summary of the method: as §2
Enterococcus faecalis [18] = assay: Antibacterial activity against vancomycin-susceptible Enterococcus faecalis JH2-2 challenged with ID90 bacterial size inoculum in Wistar rat assessed as infection at single administration of 2 to 3 g, po; type: functional, organism-based; summary of the method: as §4
[19] = Tmax in Enterococcus faecalis infected Wistar rat at 600 mg, po four consecutive administration every 12 hrs; type: ADME, organism-based; settings: in vivo
Summary of the method: (§5)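 Female Wistar rats (180–200 g) with sterile aortic vegetations from a carotid catheter received drug 24 h later by pump at changing flow rates, mimicking human serum kinetics of 600 mg oral doses every 12 h. Serum levels were measured in groups of three to five rats by agar diffusion bioassay (S. aureus ATCC 29213 indicator; detection limit 3.12 mg/liter).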

[20] = Cmax in Enterococcus faecalis infected Wistar rat at single administration of 600 mg, po; type: ADME, organism-based; design: dose 600 mg, route oral; settings: in vivo; summary of the method: as §3
[21] = Cmax in Enterococcus faecalis infected Wistar rat at 600 mg, po two consecutive administration every 12 hrs; type: ADME, organism-based; design: dose 600 mg, route oral; settings: in vivo; summary of the method: as §3
[22] = Tmax in Enterococcus faecalis infected Wistar rat at 600 mg, po two consecutive administration every 12 hrs; type: ADME, organism-based; settings: in vivo; summary of the method: as §5
[23] = Cmax in Enterococcus faecalis infected Wistar rat at 600 mg, po four consecutive administration every 12 hrs; type: ADME, organism-based; design: dose 600 mg, route oral; settings: in vivo; summary of the method: as §3
Rattus norvegicus [24] = assay: T>MIC in Enterococcus faecalis infected Wistar rat at 600 mg, po two consecutive administration every 12 hrs; type: ADME, organism-based; settings: in vivo; summary of the method: as §3
Rattus norvegicus [25] = assay: T>MIC in Enterococcus faecalis infected Wistar rat at single administration of 600 mg, po; type: ADME, organism-based; settings: in vivo; summary of the method: as §3
[26] = Tmax in Enterococcus faecalis infected Wistar rat at single administration of 600 mg, po; type: ADME, organism-based; settings: in vivo; summary of the method: as §5
Rattus norvegicus [27] = assay: T>MIC in Enterococcus faecalis infected Wistar rat at 600 mg, po four consecutive administration every 12 hrs; type: ADME, organism-based; settings: in vivo; summary of the method: as §3
[28] = Enterococcus faecalis, 309, 24 h
[29] = Enterococcus faecalis, 1209, 24 h

For GENTAMICIN, the MIC (Enterococcus faecalis [1]) was 64 µg/mL, the MIC (Enterococcus faecalis [2]) was 1 µg/mL and the MIC (Enterococcus faecalis [3]) was 2 µg/mL. The MIC (Enterococcus faecalis [4]) was 16 µg/mL.
For `CN[C@H](CC(C)C)C(=O)N[C@H]1C(=O)N[C@@H](CC(N)=O)C(=O)N[C@H]2C(=O)N[C@H]3C(=O)N[C@H](C(=O)N[C@H](C(=O)O)c4cc(O)cc(O)c4-c4cc3ccc4O)[C@H](O)c3ccc(c(Cl)c3)Oc3cc2cc(c3O[C@@H]2O[C@H](CO)[C@@H](O)[C@H](O)[C@H]2O[C@H]2C[C@](C)(N)[C@H](O)[C@H](C)O2)Oc2ccc(cc2Cl)[C@H]1O` [VANCOMYCIN], the Cmax [5] was 37800 ng/mL, the MIC (Enterococcus faecalis [1]; [28]) was 4 µg/mL (≈ 2.76 µM) and the “T>MIC” value (Rattus norvegicus [6]) was 12 h. The MIC (Enterococcus faecalis [2]; UCN41, 24 h) was over 256 µg/mL, the Tmax [7] was 0.5 h and the Activity (Enterococcus faecalis [8]) was “inactive”. The Activity (Enterococcus faecalis [9]) was “Active”, the MIC (Enterococcus faecalis [3]; JH2-2, 24 h) was 1 µg/mL (≈ 0.69 µM) and the MIC (Enterococcus faecalis [4]; [29]) was 4 µg/mL (≈ 2.76 µM).
In the case of `CC1(C)S[C@@H]2[C@H](NC(=O)[C@H](N)c3ccc(O)cc3)C(=O)N2[C@H]1C(=O)O` [AMOXICILLIN], the Activity (Enterococcus faecalis [10]) is reported as “Active”, the Tmax [11] is reported as 2 h and the Cmax [12] is reported as 29400 ng/mL. The “T>MIC” value (Rattus norvegicus [13]) was 12 h, the Activity (Enterococcus faecalis [14]) was “Active” and the MIC (Enterococcus faecalis [1]; [28]) was 0.5 µg/mL (≈ 1.37 µM). For the same compound, the MIC (Enterococcus faecalis [2]; UCN41, 24 h) was 0.25 µg/mL (≈ 0.684 µM), the Activity (Enterococcus faecalis [15]) was “Active” and the Activity (Enterococcus faecalis [16]) was “Active”. For the same compound, the Activity (Enterococcus faecalis [17]) was “Active”, the MIC (Enterococcus faecalis [3]; JH2-2, 24 h) was 0.25 µg/mL (≈ 0.684 µM) and the Activity (Enterococcus faecalis [18]) was “Active”. The MIC (Enterococcus faecalis [4]; [29]) was 1 µg/mL (≈ 2.74 µM).
In the case of `CC(=O)NC[C@H]1CN(c2ccc(N3CCOCC3)c(F)c2)C(=O)O1` [LINEZOLID], the Activity (Enterococcus faecalis [10]) is reported as “inactive”, the Tmax [19] is reported as 1 h and the Cmax [20] is reported as 17500 ng/mL. The Cmax [21] was 18600 ng/mL, the Tmax [22] was 1 h and the Cmax [23] was 19300 ng/mL. For the same compound, the “T>MIC” value (Rattus norvegicus [24]) was 24 h, the “T>MIC” value (Rattus norvegicus [25]) was 12 h and the Tmax [26] was 1 h. The “T>MIC” value (Rattus norvegicus [27]) was 48 h.
